Converted amounts (≈) assume the structure as drawn. Each block holds one molecule with its values, some of them ahead of it.
Columns and labels:
[1] = biological target: Tyrosine-protein kinase JAK2 (Homo sapiens, UniProt O60674)
[2] = Dissociation constant, pKa of the compound; type: physicochemical
[3] = Partition coefficient, log P of the compound; type: physicochemical; details: octanol/water
[4] = Growth inhibition of human SET2 cells expressing JAK2V617F mutant after 72 hrs by colorimetric WST1 assay; type: functional; details: SET-2, 72 h
Outline: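 Megakaryoblastic SET-2 cells were grown in RPMI with 10% FCS, 2 mM L-glutamine and 1% penicillin/streptomycin. Cells were exposed to an 8-point compound concentration range for 72 h. Proliferation was read by WST-1 colorimetric viability, relative to DMSO vehicle controls.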

[5] = biological target: T1, Tyrosine-protein kinase JAK3 (Homo sapiens, UniProt P52333)
T1 sequence (P52333 whole entry): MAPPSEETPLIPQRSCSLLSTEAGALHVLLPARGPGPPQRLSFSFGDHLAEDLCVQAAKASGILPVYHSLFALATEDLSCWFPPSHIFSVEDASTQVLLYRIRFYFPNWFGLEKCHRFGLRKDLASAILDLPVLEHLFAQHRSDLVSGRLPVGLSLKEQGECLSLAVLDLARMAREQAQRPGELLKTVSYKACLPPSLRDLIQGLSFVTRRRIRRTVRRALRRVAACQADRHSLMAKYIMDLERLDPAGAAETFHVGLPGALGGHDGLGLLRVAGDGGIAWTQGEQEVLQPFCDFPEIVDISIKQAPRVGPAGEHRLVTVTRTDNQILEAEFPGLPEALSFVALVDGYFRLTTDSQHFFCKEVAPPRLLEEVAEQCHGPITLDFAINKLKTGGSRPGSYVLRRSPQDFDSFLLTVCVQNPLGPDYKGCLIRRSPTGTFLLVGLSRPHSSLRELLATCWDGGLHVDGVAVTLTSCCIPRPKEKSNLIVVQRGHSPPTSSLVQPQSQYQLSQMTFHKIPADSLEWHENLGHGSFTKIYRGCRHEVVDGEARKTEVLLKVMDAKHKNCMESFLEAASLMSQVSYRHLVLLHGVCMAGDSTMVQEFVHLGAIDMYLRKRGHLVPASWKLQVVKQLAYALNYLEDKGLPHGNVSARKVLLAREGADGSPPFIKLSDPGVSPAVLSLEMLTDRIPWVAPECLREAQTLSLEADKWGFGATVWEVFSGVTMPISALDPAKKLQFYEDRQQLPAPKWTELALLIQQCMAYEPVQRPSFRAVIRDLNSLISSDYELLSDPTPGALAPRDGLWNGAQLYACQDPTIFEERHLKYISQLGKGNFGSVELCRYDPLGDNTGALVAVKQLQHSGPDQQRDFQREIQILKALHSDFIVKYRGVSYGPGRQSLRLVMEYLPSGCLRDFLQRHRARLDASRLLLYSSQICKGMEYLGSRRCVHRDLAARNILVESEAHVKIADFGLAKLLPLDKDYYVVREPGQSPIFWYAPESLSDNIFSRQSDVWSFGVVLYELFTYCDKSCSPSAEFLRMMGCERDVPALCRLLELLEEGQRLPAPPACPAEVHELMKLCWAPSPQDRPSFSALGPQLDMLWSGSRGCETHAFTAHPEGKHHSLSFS

[6] = biological target: Tyrosine-protein kinase JAK1 (Homo sapiens, UniProt P23458); test: Inhibition of recombinant GST tagged JAK1 protein after 60 mins using FITC-Ahx-KKSRGDYMTMQIG-NH2 substrate
[7] = biological target: Non-receptor tyrosine-protein kinase TYK2 (Homo sapiens, UniProt P29597); test: Inhibition of recombinant GST tagged TYK2 protein after 60 mins using FITC-Ahx-KKSRGDYMTMQIG-NH2 substrate
[8] = Volume of distribution in iv dosed rat; type: ADME, organism-based; details: in vivo
Outline: (§1)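 Conscious rats given an iv bolus, then oral dosing at 3 mg/kg as a suspension in 0.5% carboxymethyl cellulose in bidistilled water. Clearance, volume of distribution, terminal half-life, oral AUC and bioavailability were derived.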

Rattus norvegicus [9] = test: Oral bioavailability in rat at 3 mg/kg; type: ADME, organism-based; details: in vivo
Outline: as §1

Rattus norvegicus [10] = test: AUC in rat at 3 mg/kg, po; type: ADME, organism-based, Plasma; design: dose 3 mg/kg, route oral; details: in vivo
Outline: as §1

[11] = Terminal half life in iv dosed rat; type: ADME, organism-based; details: in vivo, read-out: beta t1/2 (converted)
Outline: as §1

[12] = AUC in rat at 1 mg/kg, iv after 48 hrs by MS/MS analysis; type: ADME, organism-based; design: time < 48 hr, dose 1 mg/kg, route intravenous; details: plasma
Outline: (§2)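 Conscious, fed, permanently cannulated female rats, n=4; 1 mg/kg iv via femoral vein in 30% NMP/PEG200, and 3 mg/kg po by gavage in 50% aqueous PEG200, crossover with 48 h washout. Arterial blood was sampled for 48 h (iv) or 24 h (po), precipitated with CH3CN, and measured by C18 HPLC-MS/MS.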

[13] = Aqueous solubility at pH 6.8; type: physicochemical
[14] = Tmax in rat at 3 mg/kg, po or 1 mg/kg, iv by MS/MS analysis; type: ADME, organism-based; details: in vivo
Outline: as §2

[15] = Volume of distribution at steady state in rat at 1 mg/kg, iv or 3 mg/kg, po by MS/MS analysis; type: ADME, organism-based; details: in vivo, read-out: Vdss
Outline: as §2

[16] = Cmax in rat at 3 mg/kg, po or 1 mg/kg, iv by MS/MS analysis; type: ADME, organism-based; details: in vivo
Outline: as §2

[17] = Oral bioavailability in rat at 3 mg/kg after 24 hrs by MS/MS analysis; type: ADME, organism-based; details: in vivo
Outline: as §2

[18] = biological target: Tyrosine-protein kinase ABL1 (Homo sapiens, UniProt P00519)
[19] = Half life in rat at 1 mg/kg, iv after 48 hrs by MS/MS analysis; details: in vivo
[20] = Clearance in rat at 1 mg/kg, iv after 48 hrs by MS/MS analysis; details: in vivo

Chain of Tyrosine-protein kinase JAK2 (O60674 whole entry): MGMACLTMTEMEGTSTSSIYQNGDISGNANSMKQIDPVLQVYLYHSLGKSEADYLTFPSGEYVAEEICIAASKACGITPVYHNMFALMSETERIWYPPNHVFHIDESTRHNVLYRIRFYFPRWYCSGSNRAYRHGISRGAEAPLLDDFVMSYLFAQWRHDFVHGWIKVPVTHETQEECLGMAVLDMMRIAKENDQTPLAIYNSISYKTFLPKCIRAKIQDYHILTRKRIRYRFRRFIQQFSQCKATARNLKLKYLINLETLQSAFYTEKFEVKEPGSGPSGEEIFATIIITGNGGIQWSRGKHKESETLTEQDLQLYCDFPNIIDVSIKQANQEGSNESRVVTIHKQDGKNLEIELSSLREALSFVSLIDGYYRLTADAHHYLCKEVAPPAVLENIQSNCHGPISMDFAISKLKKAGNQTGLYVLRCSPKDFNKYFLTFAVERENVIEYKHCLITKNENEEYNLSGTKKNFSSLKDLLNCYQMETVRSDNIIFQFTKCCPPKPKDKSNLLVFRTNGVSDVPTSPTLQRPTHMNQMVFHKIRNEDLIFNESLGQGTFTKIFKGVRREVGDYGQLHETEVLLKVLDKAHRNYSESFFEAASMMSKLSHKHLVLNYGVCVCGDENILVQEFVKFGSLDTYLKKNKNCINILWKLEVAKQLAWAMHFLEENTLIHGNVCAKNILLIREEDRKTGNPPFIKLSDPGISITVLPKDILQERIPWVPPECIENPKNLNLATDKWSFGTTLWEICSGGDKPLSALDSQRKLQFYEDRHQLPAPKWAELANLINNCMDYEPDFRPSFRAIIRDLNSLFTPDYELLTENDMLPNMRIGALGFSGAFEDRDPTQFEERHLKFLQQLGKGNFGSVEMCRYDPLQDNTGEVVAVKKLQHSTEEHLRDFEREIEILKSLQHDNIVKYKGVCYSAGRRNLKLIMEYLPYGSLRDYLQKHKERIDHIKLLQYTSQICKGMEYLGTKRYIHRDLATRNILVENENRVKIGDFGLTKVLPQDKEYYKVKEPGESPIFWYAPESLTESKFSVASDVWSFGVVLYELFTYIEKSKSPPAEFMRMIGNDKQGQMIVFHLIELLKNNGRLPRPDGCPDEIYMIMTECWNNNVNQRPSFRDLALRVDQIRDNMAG
Chain of Non-receptor tyrosine-protein kinase TYK2 (P29597 whole entry): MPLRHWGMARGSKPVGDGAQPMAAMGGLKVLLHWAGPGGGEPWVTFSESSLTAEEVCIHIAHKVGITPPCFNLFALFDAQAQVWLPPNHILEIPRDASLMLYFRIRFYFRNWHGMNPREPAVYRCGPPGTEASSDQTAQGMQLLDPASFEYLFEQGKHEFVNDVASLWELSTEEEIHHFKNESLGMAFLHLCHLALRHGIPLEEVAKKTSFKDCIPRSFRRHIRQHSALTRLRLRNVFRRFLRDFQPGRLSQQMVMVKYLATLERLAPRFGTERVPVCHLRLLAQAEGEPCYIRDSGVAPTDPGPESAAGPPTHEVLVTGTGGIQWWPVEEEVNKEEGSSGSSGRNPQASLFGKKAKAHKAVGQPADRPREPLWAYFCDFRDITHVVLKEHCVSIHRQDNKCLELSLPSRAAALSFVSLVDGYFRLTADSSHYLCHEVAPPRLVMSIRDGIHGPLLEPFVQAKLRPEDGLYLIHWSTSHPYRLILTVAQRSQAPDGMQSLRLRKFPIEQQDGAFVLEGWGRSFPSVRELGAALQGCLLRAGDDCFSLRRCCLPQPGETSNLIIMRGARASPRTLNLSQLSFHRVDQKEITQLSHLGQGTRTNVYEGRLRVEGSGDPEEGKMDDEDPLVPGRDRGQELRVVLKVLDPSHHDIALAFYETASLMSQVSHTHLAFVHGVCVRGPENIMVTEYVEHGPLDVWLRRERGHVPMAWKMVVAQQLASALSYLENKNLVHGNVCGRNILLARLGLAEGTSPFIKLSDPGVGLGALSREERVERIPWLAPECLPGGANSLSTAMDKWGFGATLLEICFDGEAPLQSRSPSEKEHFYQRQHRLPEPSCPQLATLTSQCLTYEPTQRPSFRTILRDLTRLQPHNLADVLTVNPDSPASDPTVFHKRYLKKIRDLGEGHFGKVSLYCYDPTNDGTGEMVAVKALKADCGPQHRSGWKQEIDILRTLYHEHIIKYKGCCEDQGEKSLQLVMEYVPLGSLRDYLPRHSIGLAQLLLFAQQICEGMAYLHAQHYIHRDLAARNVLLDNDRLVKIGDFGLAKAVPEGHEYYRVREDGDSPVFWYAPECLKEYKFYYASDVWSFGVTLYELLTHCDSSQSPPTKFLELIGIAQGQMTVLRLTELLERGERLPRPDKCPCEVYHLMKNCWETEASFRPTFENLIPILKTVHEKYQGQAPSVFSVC
Chain of Tyrosine-protein kinase JAK1 (P23458 whole entry): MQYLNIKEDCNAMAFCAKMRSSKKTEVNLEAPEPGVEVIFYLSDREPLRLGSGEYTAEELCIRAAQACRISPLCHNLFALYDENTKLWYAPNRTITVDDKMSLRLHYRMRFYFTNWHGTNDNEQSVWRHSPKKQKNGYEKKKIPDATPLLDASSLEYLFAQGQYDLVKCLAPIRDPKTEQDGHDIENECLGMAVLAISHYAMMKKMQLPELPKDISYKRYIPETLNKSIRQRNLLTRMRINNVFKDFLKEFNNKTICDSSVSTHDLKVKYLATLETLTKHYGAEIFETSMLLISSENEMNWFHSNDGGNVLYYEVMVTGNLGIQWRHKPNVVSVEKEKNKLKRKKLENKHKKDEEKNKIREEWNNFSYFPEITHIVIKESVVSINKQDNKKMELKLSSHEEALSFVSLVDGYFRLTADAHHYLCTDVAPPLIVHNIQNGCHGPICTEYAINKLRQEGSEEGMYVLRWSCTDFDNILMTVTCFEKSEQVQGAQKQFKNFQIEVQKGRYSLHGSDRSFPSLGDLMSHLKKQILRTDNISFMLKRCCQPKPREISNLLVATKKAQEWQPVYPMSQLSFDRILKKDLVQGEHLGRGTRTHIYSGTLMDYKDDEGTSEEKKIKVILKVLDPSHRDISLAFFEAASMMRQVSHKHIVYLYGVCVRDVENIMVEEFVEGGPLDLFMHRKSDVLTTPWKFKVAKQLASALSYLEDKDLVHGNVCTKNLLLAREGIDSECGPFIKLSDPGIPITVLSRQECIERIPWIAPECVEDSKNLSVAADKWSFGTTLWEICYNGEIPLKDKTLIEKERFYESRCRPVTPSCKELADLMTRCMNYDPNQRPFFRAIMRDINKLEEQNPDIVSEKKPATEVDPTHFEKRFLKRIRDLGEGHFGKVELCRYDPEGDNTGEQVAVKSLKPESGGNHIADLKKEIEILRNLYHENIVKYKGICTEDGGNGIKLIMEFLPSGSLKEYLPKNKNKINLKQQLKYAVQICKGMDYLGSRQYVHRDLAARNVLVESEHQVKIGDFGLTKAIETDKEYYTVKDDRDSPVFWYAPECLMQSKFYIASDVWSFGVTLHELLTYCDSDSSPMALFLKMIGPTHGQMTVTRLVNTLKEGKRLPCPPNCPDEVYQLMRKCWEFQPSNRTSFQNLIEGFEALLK
Chain of Tyrosine-protein kinase ABL1 (P00519 whole entry): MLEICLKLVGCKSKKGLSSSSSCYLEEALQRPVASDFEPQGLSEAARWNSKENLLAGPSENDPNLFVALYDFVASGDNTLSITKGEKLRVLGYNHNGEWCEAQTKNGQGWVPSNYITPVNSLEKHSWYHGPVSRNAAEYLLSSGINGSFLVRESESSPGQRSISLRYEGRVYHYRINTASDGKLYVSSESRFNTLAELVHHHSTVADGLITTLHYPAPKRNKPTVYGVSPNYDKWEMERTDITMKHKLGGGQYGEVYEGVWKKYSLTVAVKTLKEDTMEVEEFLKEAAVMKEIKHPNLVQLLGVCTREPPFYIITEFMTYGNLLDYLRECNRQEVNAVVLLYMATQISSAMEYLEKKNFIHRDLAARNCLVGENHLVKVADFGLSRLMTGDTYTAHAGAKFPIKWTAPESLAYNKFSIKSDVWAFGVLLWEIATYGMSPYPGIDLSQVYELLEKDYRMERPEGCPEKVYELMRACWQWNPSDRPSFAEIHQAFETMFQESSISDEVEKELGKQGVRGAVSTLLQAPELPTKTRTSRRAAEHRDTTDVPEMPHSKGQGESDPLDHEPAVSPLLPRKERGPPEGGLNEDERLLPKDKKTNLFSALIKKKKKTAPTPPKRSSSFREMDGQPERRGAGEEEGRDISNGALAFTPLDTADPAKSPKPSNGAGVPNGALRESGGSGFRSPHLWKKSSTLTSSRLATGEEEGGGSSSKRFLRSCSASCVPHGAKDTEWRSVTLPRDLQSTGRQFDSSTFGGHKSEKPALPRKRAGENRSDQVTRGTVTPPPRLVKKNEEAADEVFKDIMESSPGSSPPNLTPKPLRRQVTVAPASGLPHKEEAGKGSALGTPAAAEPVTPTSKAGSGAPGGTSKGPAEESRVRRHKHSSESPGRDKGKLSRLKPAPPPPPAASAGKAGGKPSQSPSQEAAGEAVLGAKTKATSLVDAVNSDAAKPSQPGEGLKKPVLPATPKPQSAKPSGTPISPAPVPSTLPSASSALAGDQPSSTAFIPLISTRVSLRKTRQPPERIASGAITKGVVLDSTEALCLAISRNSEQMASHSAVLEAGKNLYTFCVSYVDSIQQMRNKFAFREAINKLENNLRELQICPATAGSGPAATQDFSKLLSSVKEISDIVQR

Compound: COc1cc(-c2cnc3cccc(-c4ccc(C(=O)N5CCOCC5)cc4)c3n2)cc(OC)c1OC
IC50 [7]: 2900 nM
IC50 [6]: 390 nM

Compound: COc1cc(-c2cnc3cc(F)cc(-c4ccc(CC(=O)N5CCOCC5)cc4)c3n2)cc(OC)c1OC
IC50 [7]: > 10000 nM
IC50 [1]: 101 nM
IC50 [5]: > 10000 nM
IC50 [6]: 940 nM

Compound: COc1cc(-c2cnc3cccc(-c4ccc(C(=O)N5CCOCC5)c(C)c4)c3n2)cc(OC)c1OC
IC50 [7]: 1400 nM
IC50 [1]: 20 nM
IC50 [6]: 460 nM

Compound: COc1cc(-c2cnc3cccc(-c4ccc(CC(=O)N5CCS(=O)(=O)CC5)cc4)c3n2)cc(OC)c1OC
IC50 [7]: 340 nM
GI50 [4]: 119 nM
IC50 [6]: 35 nM

Compound: Cc1cc(-c2cnc3cccc(-c4ccc(CN5CCOCC5)c(F)c4)c3n2)ccc1C(=O)N1CCOCC1
IC50 [7]: 520 nM
IC50 [1]: 12.5 nM
GI50 [4]: 226 nM
IC50 [5]: 630 nM
IC50 [6]: 190 nM

Compound: COc1cc(-c2cnc3cccc(-c4ccc(CN5CCOCC5)cc4C)c3n2)cc(OC)c1OC
IC50 [7]: 4200 nM
IC50 [1]: 685 nM
IC50 [5]: 2700 nM
IC50 [6]: 1200 nM

Compound: Fc1cc(-c2cccc3ncc(-c4cnn(C5CCNCC5)c4)nc23)cc(F)c1CN1CCOCC1
AUC at 48 h [12]: 1.47 µM·h
solubility [13]: > 1500 µg/mL
pKa [2]: 5.5
Tmax [14]: 7 h
Vd [15]: 33 L/kg
Cmax [16]: 16 nM
GI50 [4]: 88 nM
bioavailability [17]: 31%
IC50 [18]: 80 nM

Compound: Cc1cc(-c2cnc3cccc(-c4cc(F)c(CN5CCOCC5)c(F)c4)c3n2)ccc1C(=O)N1CCOCC1
IC50 [7]: 120 nM
IC50 [1]: 3.1 nM
GI50 [4]: 135 nM
IC50 [5]: 130 nM
IC50 [6]: 60 nM

Compound: COc1cc(-c2cnc3cccc(-c4ccc(CN5CCOCC5)cc4)c3n2)cc(OC)c1OC
IC50 [7]: > 10000 nM
IC50 [5]: > 10000 nM
IC50 [6]: 1500 nM

Compound: Cc1cc(-c2cccc3ncc(-c4ccc(C(=O)N5CCOCC5)c(C)c4)nc23)ccc1CN1CCOCC1
IC50 [7]: 439 nM
IC50 [5]: 408 nM
IC50 [6]: 362 nM

Compound: CN1CCN(c2ccc(-c3cnc4cccc(-c5cc(F)c(CN6CCS(=O)(=O)CC6)c(F)c5)c4n3)cn2)CC1
IC50 [7]: 86 nM
AUC at 48 h [12]: 0.76 µM·h
solubility [13]: 4 µg/mL (≈ 7.08 µM)
IC50 [1]: 6.8 nM
pKa [2]: 3.6
half-life at 48 h [19]: 4.8 h
Tmax [14]: 8 h
clearance at 48 h [20]: 39 mL/min/kg
Vd [15]: 13.2 L/kg
logP [3]: 3.8
Cmax [16]: 47 nM
GI50 [4]: 98 nM
IC50 [5]: 230 nM
IC50 [6]: 82 nM
bioavailability [17]: 100%

Continued, in another order:

IC50 [1]: 7.1 nM
pKa [2]: 3.9
logP [3]: 2.8
IC50 [5]: 232 nM
IC50 [6]: 89 nM
Compound: Cc1cc(-c2cnc3cccc(-c4ccc(CN5CCS(=O)(=O)CC5)cc4)c3n2)ccc1C(=O)N1CCN(C)CC1
GI50 [4]: 96 nM

IC50 [7]: > 10000 nM
IC50 [1]: 4200 nM
IC50 [5]: > 10000 nM
IC50 [6]: > 10000 nM
Compound: COc1cc(-c2cnc3cc(C)cc(-c4ccc(CC(=O)N5CCS(=O)(=O)CC5)cc4)c3n2)cc(OC)c1OC

IC50 [7]: 2200 nM
IC50 [1]: 20 nM
IC50 [6]: 250 nM
Compound: COc1cc(-c2cnc3cccc(-c4ccc(CN5CCOCC5)c(F)c4)c3n2)cc(OC)c1OC

IC50 [7]: 640 nM
Vd [8]: 6.75 L/kg
F (Rattus norvegicus [9]): 34%
AUC (Rattus norvegicus [10]): 4 µg·min/mL
half-life [11]: 1.69 h
IC50 [5]: 1300 nM
IC50 [6]: 130 nM
Compound: CNS(=O)(=O)c1ccc(-c2cccc3ncc(-c4cc(OC)c(OC)c(OC)c4)nc23)cc1

IC50 [7]: 520 nM
IC50 [6]: 98 nM
Compound: COc1cc(-c2cnc3cccc(-c4ccc(CN5CCS(=O)(=O)CC5)cc4)c3n2)cc(OC)c1OC

IC50 [7]: 9300 nM
IC50 [5]: 9900 nM
IC50 [6]: 4700 nM
Compound: COc1cc(-c2cnc3cccc(-c4ccc(CN5CCOCC5)cc4F)c3n2)cc(OC)c1OC

IC50 [7]: 7130 nM
IC50 [6]: 1850 nM
Compound: COc1cc(-c2cnc3cccc(-c4ccc(CN5CCOCC5)c(C)c4)c3n2)cc(OC)c1OC

IC50 [1]: 13 nM
IC50 [6]: 91 nM
Compound: COc1cc(-c2cnc3cccc(-c4ccc(CC(=O)N5CCOCC5)cc4)c3n2)cc(OC)c1OC
GI50 [4]: 228 nM

IC50 [7]: 94 nM
AUC at 48 h [12]: 1.65 µM·h
solubility [13]: 4 µg/mL (≈ 7.76 µM)
IC50 [1]: 4.3 nM
pKa [2]: 4.5
half-life at 48 h [19]: 13.4 h
Tmax [14]: 5.8 h
clearance at 48 h [20]: 19 mL/min/kg
Vd [15]: 18.9 L/kg
logP [3]: 4
Cmax [16]: 74 nM
IC50 [5]: 166 nM
IC50 [6]: 28 nM
bioavailability [17]: 100%
Compound: CN1CCN(c2ccc(-c3cnc4cccc(-c5cc(F)c(CN6CCOCC6)c(F)c5)c4n3)cc2)CC1
GI50 [4]: 152 nM
